A word on the IC50: it is the midpoint of a concentration-inhibition curve.

The values below come from ChEMBL document CHEMBL4385601, “Anti-Zika Activity of a Library of Synthetic Carbohydrate Receptors” (J Med Chem, 2019).

Molecules are shown by their SMILES. Calls of active or inactive are those of the source. The calls are words filed in the database; no cut-off is given here.

Data set [1] deals with Zika virus. In words: Antiviral activity against Zika virus harboring subgenomic GFP replicon infected in African green monkey Vero cells assessed as reduction in viral infection at 100 uM preincubated for 30 mins followed by viral infection and measured after 72 hrs. In kind it is functional, organism-based. Background: A replicon is a self-replicating genome or part of one, used to study replication in cells.

For data set [2], the system named is Zika virus. Description: Antiviral activity against Zika virus harboring subgenomic GFP replicon infected in African green monkey Vero cells assessed as reduction in viral infection preincubated for 30 mins followed by viral infection and measured after 72 hrs. Format: functional, organism-based. Put shortly: (§1)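 Vero or HeLa cells (DMEM, 10% FBS) at 5,000/well were pretreated 30 min at room temperature; compound came from 10 mM DMSO stock diluted in medium. Cells were infected with reporter particles (ZIKV C-prM-E carrying a WNV GFP replicon) at a dose giving up to 1000 GFP+ cells/well. After 72 h at 37 °C, whole-well GFP+ counts were normalised to DMSO-treated infected cells. Wells were run in duplicate/triplicate, three experiments; IC50 taken from curve fits.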

Data set [3] is described as follows: Binding affinity to beta mannose in CD2Cl2 by NMR analysis.
The nature of data set [4]: Binding affinity to alpha mannose in CD2Cl2 by NMR analysis.
For data set [5], the system named is Zika virus. Description: Antiviral activity against Zika virus harboring subgenomic GFP replicon infected in African green monkey Vero cells assessed as reduction in viral infection treated 24 hrs post-infection and measured 72 hrs post-infection. Format: functional, organism-based. The method, boiled down:
(§2)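 Vero cells were infected with a predetermined dose of ZIKV GFP reporter virus particles. Compound was added 4 h or 24 h after infection. Plates were fixed 72 h post-infection and GFP+ cells per well counted by whole-well imaging.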

Data set [6] in a line: Cytotoxicity against African green monkey Vero cells assessed as reduction in cell viability measured after 72 hrs by Celltiter-Glo luminescence assay. Format: cell-based. Particulars: chlorocebus sabaeus, read-out: TC50. Put shortly: (§3)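 Vero or HeLa cells at 5,000/well were exposed to compound in duplicate for 72 h at 37 °C. Viability was read as cellular ATP by CellTiter-Glo luminescence and normalised to DMSO-treated cells as 100%. TC50 came from 4-parameter sigmoidal logistic fits.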

Data set [7] has as its system Zika virus. In words: Antiviral activity against Zika virus harboring subgenomic GFP replicon infected in human HeLa cells assessed as reduction in viral infection preincubated for 30 mins followed by viral infection and measured after 72 hrs. Format: functional, organism-based. Put shortly: as §1
Data set [8] in a line: Cytotoxicity against human HeLa cells assessed as reduction in cell viability measured after 72 hrs by Celltiter-Glo luminescence assay. In kind it is cell-based. Particulars: read-out: TC50. Put shortly: as §3
On the technique in general: In ATP-based viability assays light output follows the ATP content of the culture.

The test system of data set [9] is Zika virus. In words: Antiviral activity against Zika virus harboring subgenomic GFP replicon infected in African green monkey Vero cells assessed as reduction in viral infection treated 4 hrs post-infection and measured 72 hrs post-infection. Format: functional, organism-based. The method, boiled down: as §2
For data set [10], the system named is Zika virus. In words: Antiviral activity against Zika virus PRVABC-59 infected in African green monkey Vero cells assessed as reduction in viral infection up to 8 uM pretreated for 30 mins followed by viral infection and measured by 4G2 antibody based assay. In kind it is functional, organism-based. The method, boiled down: (§4)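 Vero cells at 7,500/well were pretreated with compound for 30 min at room temperature. They were then infected with PRVABC59 at a titration-set dose giving ~2000-3000 infected cells/well. Cells were fixed and stained with 4G2 anti-envelope antibody plus Alexa 488 secondary. Whole wells were imaged and positive cells counted, in triplicate wells, with the experiment repeated. Microscopy images were taken with DAPI nuclear counterstain.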

Data set [11] has as its system Vero. In words: Inhibition of envelope glycoprotein N154Q mutant in Zika virus infected in African green monkey Vero cells assessed as reduction in viral infection up to 8 uM pretreated for 30 mins followed by viral infection and measured 72 hrs post-infection. Format: cell-based. Put shortly: (§5)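 N154Q reporter particles were made by transfecting 293T cells 1:1 with C-prME-N154Q and subgenomic WNV GFP replicon plasmids, harvested at 48 h. Vero cells were pretreated with compound for 30 min at room temperature, then infected with wild-type or N154Q particles. GFP+ cells per well were counted from whole-well images at 72 h; mean ±SD of triplicate wells.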

In data set [12] the test system is Zika virus. In words: Antiviral activity against Zika virus PRVABC-59 infected in African green monkey Vero cells assessed as reduction in viral infection at 8 uM pretreated for 30 mins followed by viral infection and measured by DAPI staining-based fluorescence microscopic method. Format: functional, organism-based. Put shortly:
as §4

Data set [13] in a line: Therapeutic index, ratio of TC50 for African green monkey Vero cells to IC50 for Zika virus harboring subgenomic GFP replicon infected in African green monkey Vero cells. In kind it is toxicity. As to conditions: read-out: TI.
Data set [14] relates to Zika virus. Description: Antiviral activity against Zika virus PRVABC-59 infected in African green monkey Vero cells assessed as reduction in viral infection up to 200 uM pretreated for 30 mins followed by viral infection and measured by 4G2 antibody based assay. In kind it is functional, organism-based. The method, boiled down:
as §4

Data set [15] deals with Zika virus. Description: Antiviral activity against Zika virus PRVABC-59 infected in African green monkey Vero cells assessed as reduction in viral infection at 200 uM pretreated for 30 mins followed by viral infection and measured by DAPI staining-based fluorescence microscopic method. In kind it is functional, organism-based. The method, boiled down:
as §4

For data set [16], the system named is Vero. Description: Inhibition of envelope glycoprotein N154Q mutant in Zika virus infected in African green monkey Vero cells assessed as reduction in viral infection up to 200 uM pretreated for 30 mins followed by viral infection and measured 72 hrs post-infection. In kind it is cell-based. The method, boiled down: as §5
[17] abbreviates: Zika virus, Vero, read-out: IC50.

Turning to `O=C(NCc1cc(CNC(=O)c2ccco2)cc(-c2cc(CNC(=O)c3ccco3)cc(CNC(=O)c3ccco3)c2)c1)c1ccco1`, the result in the data set with Zika virus [1] was Active. Besides, the IC50 result in the data set with Zika virus [2] (vero) is “Nd(Insoluble)”.
Turning to `O=C(NCc1cc(CNC(=O)c2cccs2)cc(-c2cc(CNC(=O)c3cccs3)cc(CNC(=O)c3cccs3)c2)c1)c1cccs1`, the result with Zika virus [1] was Active. In addition, the half-maximal inhibitory concentration (IC50) in the data set on Zika virus [2] (setting [17]) was greater than 100000 nM.
Turning to `C(=N\Cc1cc(C/N=C/c2cccs2)cc(-c2cc(C/N=C/c3cccs3)cc(C/N=C/c3cccs3)c2)c1)/c1cccs1`, the result in the data set on Zika virus [1] was Active. In the data set on Zika virus [2] (setting [17]), the 50% inhibitory concentration (IC50) is greater than 100000 nM. In addition, the Ka result in data set [3] and in [4] was “inactive” in each case.
As to `c1c[nH]c(CNCc2cc(CNCc3ccc[nH]3)cc(-c3cc(CNCc4ccc[nH]4)cc(CNCc4ccc[nH]4)c3)c2)c1`, in the data set on Zika virus [1], the outcome was Active. Also, the IC50 in the data set with Zika virus [2] (setting [17]) came to 360 nM; in the data set with Zika virus [7], 450 nM. The result in the data set on Zika virus [5] and in the data set with Zika virus [9] was inactive. Besides, the figures for the CC50 at 72 h in data set [6] and in data set [8] were 34200 nM and 2430 nM, respectively. In addition, the Ka amounted to 3.6 ×10⁴ /M in [3] and 1.4 ×10³ /M in [4].
As for `Cn1ccnc1CNCc1cc(CNCc2nccn2C)cc(-c2cc(CNCc3nccn3C)cc(CNCc3nccn3C)c2)c1`, the outcome in the data set on Zika virus [1] was Active. Also, the IC50 in the data set with Zika virus [2] (setting [17]) was greater than 100000 nM. In addition, the figures for the Ka in data set [3] and in data set [4] were 5.9 ×10² /M and 4.4 ×10³ /M, respectively.
With `c1coc(CNCc2cc(CNCc3ccco3)cc(-c3cc(CNCc4ccco4)cc(CNCc4ccco4)c3)c2)c1`, in the data set with Zika virus [1], the outcome was Active. Besides, the half-inhibitory concentration (IC50) was 1130 nM with Zika virus [2] (setting [17]) and 350 nM with Zika virus [7]. In addition, the outcome with Zika virus [5] and in the data set on Zika virus [9] was inactive. The CC50 at 72 h in data set [6] is 5430 nM; in data set [8], 2510 nM. Further, the figures for the Ka in [3] and in data set [4] were 5.4 ×10¹ /M and 1.1 ×10² /M, respectively.
For the molecule `c1c[nH]c(CNCc2cc(CNCc3ccc[nH]3)cc(-c3cc(CNCc4ccc[nH]4)cc(Cn4cc(COCCOCCOCCOCc5cn(Cc6cc(CNCc7ccc[nH]7)cc(-c7cc(CNCc8ccc[nH]8)cc(CNCc8ccc[nH]8)c7)c6)nn5)nn4)c3)c2)c1`, the result in the data set with Zika virus [1], with Zika virus [10] and with Zika virus [12] was Active. The values for the half-maximal inhibitory concentration (IC50) in the data set with Zika virus [2] (setting [17]) and with Zika virus [7] were 160 nM and 240 nM, respectively. The result with Zika virus [5] and in the data set with Zika virus [9] was inactive. Also, the CC50 at 72 h amounted to 36200 nM in data set [6] and 2480 nM in data set [8]. Moreover, in the data set with Vero [11], the inhibition entry is “Active”. Besides, the values for the Ka in data set [3] and in data set [4] were 1.7 ×10³ /M and 2.6 ×10³ /M, respectively. For the same molecule, in data set [13], the selectivity ratio is greater than 220.
Turning to `Cc1ccc(C(=O)Nc2ccc(S(=O)(=O)O)c3cc(S(=O)(=O)O)cc(S(=O)(=O)O)c23)cc1NC(=O)c1cccc(NC(=O)Nc2cccc(C(=O)Nc3cc(C(=O)Nc4ccc(S(=O)(=O)O)c5cc(S(=O)(=O)O)cc(S(=O)(=O)O)c45)ccc3C)c2)c1` [SURAMIN], the result with Zika virus [14] and with Zika virus [15] was Active. In addition, the Activity entry in the data set on Zika virus [2] is “Dose-dependent effect”. The half-inhibitory concentration (IC50) in the data set on Zika virus [2] (setting [17]) was determined as 44000 nM. Also, the outcome with Zika virus [5] and in the data set with Zika virus [9] was inactive. In addition, in data set [6], the CC50 at 72 h is greater than 200000 nM. For the same molecule, the inhibition entry in the data set with Vero [16] is “Active”.
Consider `c1csc(CNCc2cc(CNCc3cccs3)cc(-c3cc(CNCc4cccs4)cc(CNCc4cccs4)c3)c2)c1`, for which, in the data set on Zika virus [1], the outcome was Active. Besides, the values for the IC50 with Zika virus [2] (setting [17]) and in the data set with Zika virus [7] were 1310 nM and 560 nM, respectively. Moreover, the outcome with Zika virus [5] and in the data set on Zika virus [9] was inactive. For the same molecule, the values for the CC50 at 72 h in data set [6] and in data set [8] were 4120 nM and 2470 nM, respectively. The Ka result in data set [3] was “inactive”. Also, in data set [4], the Ka amounted to 1.4 ×10² /M.
With `c1coc(CNCc2cc(CNCc3ccco3)cc(-c3cc(CNCc4ccco4)cc(Cn4cc(COCCOCCOCCOCc5cn(Cc6cc(CNCc7ccco7)cc(-c7cc(CNCc8ccco8)cc(CNCc8ccco8)c7)c6)nn5)nn4)c3)c2)c1`, in the data set with Zika virus [1], the outcome was Active. The figures for the half-maximal inhibitory concentration (IC50) in the data set with Zika virus [2] (setting [17]) and with Zika virus [7] were 12400 nM and 1370 nM, respectively. The results for the CC50 at 72 h in [6] and in data set [8] were 51500 nM and 2220 nM, respectively.
Take `NCc1cc(CN)cc(-c2cc(CN)cc(CN)c2)c1`: the outcome in the data set on Zika virus [1] was Active. The IC50 in the data set with Zika virus [2] (setting [17]) was greater than 100000 nM.
As to `C(=N\Cc1cc(C/N=C/c2ccco2)cc(-c2cc(C/N=C/c3ccco3)cc(C/N=C/c3ccco3)c2)c1)/c1ccco1`, in the data set with Zika virus [1], the result was Active. In addition, in the data set on Zika virus [2] (setting [17]), the IC50 is greater than 100000 nM. Also, the Ka in [3] was 3.7 ×10¹ /M; in data set [4], 2 ×10² /M.
With `C(=N\Cc1cc(C/N=C/c2ccc[nH]2)cc(-c2cc(C/N=C/c3ccc[nH]3)cc(C/N=C/c3ccc[nH]3)c2)c1)/c1ccc[nH]1`, the result in the data set with Zika virus [1] was Active. Besides, the 50% inhibitory concentration (IC50) with Zika virus [2] (setting [17]) was found to be 1360 nM; in the data set on Zika virus [7], 3060 nM. Also, the outcome in the data set with Zika virus [5] and in the data set with Zika virus [9] was inactive. For the same molecule, the results for the CC50 at 72 h in data set [6] and in [8] were 46100 nM and 17600 nM, respectively. The Ka is 2.4 ×10³ /M in data set [3] and 3 ×10³ /M in data set [4].
